A short description of series [1]: Toxicity in sheep RBC assessed as hemolysis at 25 times MIC after 1 hr. Type of series: cell-based, Ovis aries, Erythrocyte. As to conditions: sheep red blood cells, read-out: Activity. The method, boiled down:
(§1)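 Sheep RBCs separated from plasma and white cells by centrifugation, washed twice in TBS (10 mM Tris, 150 mM NaCl, pH 7.0), diluted to 1%. Treated with increasing concentrations of compound in DMSO, 37 °C for 1 h, in duplicate. Supernatant absorbance at 414 nm for hemoglobin release; DMSO set as 0%, 1% Triton X as 100% hemolysis.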

The test system of series [2] is Staphylococcus aureus. The series can be described thus: Antibacterial activity against vancomycin-intermediate Staphylococcus aureus Mu50 after 18 to 24 hrs by broth microdilution method. It is filed as functional. An outline of the steps: (§2)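 Strains grown overnight at 35°C on tryptic soy agar; 0.5 McFarland saline suspension diluted in Mueller-Hinton broth, final inoculum 5 × 10⁵ CFU/mL. Twofold serial dilutions, final 0.06 to 32 mg/L, in MHB; incubated 35°C for 18–24h. MIC read visually as lowest concentration preventing growth.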
(In general: In broth dilution the organism is exposed to a series of concentrations in liquid medium.)

For a further series, the system named is Streptococcus pneumoniae. Put plainly: Antibacterial activity against Streptococcus pneumoniae ATCC 49619 after 18 to 24 hrs by broth microdilution method. Type of series: functional. An outline of the steps:
as §2

The test system of a further series is Enterococcus faecium. Put plainly: Antibacterial activity against vancomycin-resistant Enterococcus faecium 7303 after 18 to 24 hrs by broth microdilution method. Type of series: functional. An outline of the steps: (§3)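 MIC by broth microdilution in Mueller-Hinton broth. Strains grown overnight at 35°C on tryptic soy agar, suspended in saline to 0.5 McFarland, diluted in MHB, final inoculum 5 × 10⁵ CFU/mL. Twofold serial dilutions, final 0.06 to 32 mg/L. Incubated 35°C for 18–24 h. MIC read visually as lowest concentration preventing growth.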

Series [3] in a line: Therapeutic index, ratio of LD50 for mouse NIH/3T3 cells to MIC for vancomycin-resistant Staphylococcus aureus MI. Type of series: cell-based. The note with it: read-out: TI. The method, boiled down: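 Index computed as LD50 from NIH-3T3 MTS viability (24 h exposure, 10–100 mg/L, nonlinear regression) divided by VRSA MIC from broth microdilution (5 × 10⁵ CFU/mL, 35°C, 18–24 h, visual read).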

A further series relates to Pseudomonas aeruginosa. Put plainly: Antibacterial activity against Pseudomonas aeruginosa ATCC 27853 after 18 to 24 hrs by broth microdilution method. It is filed as functional. The method, boiled down: as §2
Series [4] relates to Staphylococcus aureus. Put plainly: Antibacterial activity against vancomycin-resistant Staphylococcus aureus MI after 18 to 24 hrs by broth microdilution method. It is filed as functional. An outline of the steps: as §3
The next series has as its system Klebsiella pneumoniae. The series can be described thus: Antibacterial activity against Klebsiella pneumoniae CEF 3978 after 18 to 24 hrs by broth microdilution method. Type of series: functional. The method, boiled down: as §2
The test system of a further series is Escherichia coli. Put plainly: Antibacterial activity against Escherichia coli ATCC 25922 after 18 to 24 hrs by broth microdilution method. It is filed as functional. The method, boiled down:
as §2

Series [5] can be described thus: Cytotoxicity against mouse NIH/3T3 cells after 24 hrs by MTS assay. It is filed as cell-based, NIH3T3. The note with it: read-out: LD50. The method, boiled down:
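NIH-3T3 mouse embryo fibroblasts kept in DMEM with 10% FBS, about 10,000 cells per well, attached overnight. Treated 24 h with 10, 25, 50 or 100 mg/L compound (DMSO) in DMEM/FBS. MTS added in fresh DMEM for 1 h at 37 °C, absorbance at 490 nm. Four replicates, media negative and 5% DMSO positive controls. Viability relative to untreated cells; LD50 by nonlinear regression.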
Background: Tetrazolium assays rely on reduction of a dye to a coloured formazan, in cell work by metabolically active cells.

In a further series the test system is Klebsiella aerogenes. Put plainly: Antibacterial activity against Enterobacter aerogenes CEF 3978 after 18 to 24 hrs by broth microdilution method. It is filed as functional. An outline of the steps: as §2
Series [6] has as its system Staphylococcus aureus. The series can be described thus: Antibacterial activity against methicillin-resistant Staphylococcus aureus 494 after 18 to 24 hrs by broth microdilution method. Type of series: functional. The method, boiled down: as §3
Series [7] in a line: Toxicity in sheep RBC assessed as hemolysis at 50 times MIC after 1 hr. It is filed as cell-based, Ovis aries, Erythrocyte. The note with it: sheep red blood cells, read-out: Activity. The method, boiled down: as §1

Converted amounts (≈) assume the structure as drawn.

The MIC is the smallest concentration in the dilution series that meets the test's criterion for growth inhibition. For `CC(C)C1Cc2sc3[nH]c(=O)n(C/C=C/c4ccc(O)cc4)c(=O)c3c2C(Cc2ccccc2)C1` (stereo unspecified), in series [1], the hemolysis at 1 h, 25 times MIC turned out to be 7%. Besides, the MIC in the series on Staphylococcus aureus [2] amounted to 16 µg/mL (≈ 32.9 µM); against Streptococcus pneumoniae, 32 µg/mL (≈ 65.8 µM); with Enterococcus faecium, 8 µg/mL (≈ 16.4 µM); in the series with Pseudomonas aeruginosa, 16 µg/mL (≈ 32.9 µM); in the series on Staphylococcus aureus [4], 8 µg/mL (≈ 16.4 µM); against Klebsiella pneumoniae, 32 µg/mL (≈ 65.8 µM). Also, the minimal inhibitory concentration (MIC) came to 32 µg/mL (≈ 65.8 µM) with Escherichia coli, 32 µg/mL (≈ 65.8 µM) with Klebsiella aerogenes and 16 µg/mL (≈ 32.9 µM) against Staphylococcus aureus [6]. Besides, in series [3], the selectivity ratio was 5. Besides, in series [5], the CC50 at 24 h came out at 42 µg/mL (≈ 86.3 µM).

Turning to `CCOC(=O)c1sc2[nH]c(=O)n(C/C=C/c3ccc(O)cc3)c(=O)c2c1CCc1ccccc1`, the MIC turned out to be 2 µg/mL (≈ 4.2 µM) against Staphylococcus aureus [2]; 8 µg/mL (≈ 16.8 µM) in the series with Streptococcus pneumoniae; 4 µg/mL (≈ 8.39 µM) with Enterococcus faecium; 32 µg/mL (≈ 67.1 µM) with Pseudomonas aeruginosa; 2 µg/mL (≈ 4.2 µM) against Staphylococcus aureus [4]; 32 µg/mL (≈ 67.1 µM) with Klebsiella pneumoniae. Besides, the MIC is > 32 µg/mL against Escherichia coli, 16 µg/mL (≈ 33.6 µM) against Klebsiella aerogenes and 2 µg/mL (≈ 4.2 µM) against Staphylococcus aureus [6]. For the same compound, in series [3], the selectivity ratio came to 26. Besides, the hemolysis at 1 h, 50 times MIC in series [7] is 2%. For the same compound, in series [5], the CC50 at 24 h was 52 µg/mL (≈ 109 µM).

In the case of `CCOC(=O)c1c(NC(=O)NC/C=C/c2ccc(O[Si](C)(C)C(C)(C)C)cc2)sc2c1C(Cc1ccccc1)CC(C(C)C)C2` (stereo unspecified), the minimum inhibitory concentration (MIC) against Staphylococcus aureus [2], with Streptococcus pneumoniae, against Enterococcus faecium, in the series with Pseudomonas aeruginosa, in the series with Staphylococcus aureus [4] and in the series with Klebsiella pneumoniae was > 32 µg/mL throughout. Further, the minimum inhibitory concentration (MIC) in the series with Escherichia coli, against Klebsiella aerogenes and against Staphylococcus aureus [6] was > 32 µg/mL in each case.

As for `CN[C@H](CC(C)C)C(=O)N[C@H]1C(=O)N[C@@H](CC(N)=O)C(=O)N[C@H]2C(=O)N[C@H]3C(=O)N[C@H](C(=O)N[C@H](C(=O)O)c4cc(O)cc(O)c4-c4cc3ccc4O)[C@H](O)c3ccc(c(Cl)c3)Oc3cc2cc(c3O[C@@H]2O[C@H](CO)[C@@H](O)[C@H](O)[C@H]2O[C@H]2C[C@](C)(N)[C@H](O)[C@H](C)O2)Oc2ccc(cc2Cl)[C@H]1O` [VANCOMYCIN], the MIC in the series with Streptococcus pneumoniae was 0.5 µg/mL (≈ 0.345 µM); against Enterococcus faecium, > 32 µg/mL; in the series with Pseudomonas aeruginosa it was > 32 µg/mL.

As to `COc1ccc(/C=C/Cn2c(=O)[nH]c3sc4c(c3c2=O)C(Cc2ccccc2)CC(C(C)C)C4)cc1` (stereo unspecified), the MIC with Staphylococcus aureus [2] is > 32 µg/mL; in the series on Streptococcus pneumoniae, 32 µg/mL (≈ 63.9 µM); against Enterococcus faecium, > 32 µg/mL; against Pseudomonas aeruginosa, > 32 µg/mL; against Staphylococcus aureus [4], > 32 µg/mL; in the series with Klebsiella pneumoniae, > 32 µg/mL. Also, the MIC in the series with Escherichia coli is > 32 µg/mL; against Klebsiella aerogenes, 32 µg/mL (≈ 63.9 µM); in the series with Staphylococcus aureus [6], > 32 µg/mL. Also, the selectivity ratio in [3] is 4. Besides, in series [5], the CC50 at 24 h was determined as 120 µg/mL (≈ 240 µM).

Consider `CCOC(=O)c1sc2[nH]c(=O)n(C/C=C/c3ccc(OC)cc3)c(=O)c2c1CCc1ccccc1`, for which the minimum inhibitory concentration (MIC) against Staphylococcus aureus [2], against Streptococcus pneumoniae, against Enterococcus faecium, against Pseudomonas aeruginosa, against Staphylococcus aureus [4] and against Klebsiella pneumoniae was > 32 µg/mL each time. The MIC in the series on Escherichia coli was > 32 µg/mL; in the series with Klebsiella aerogenes, 8 µg/mL (≈ 16.3 µM); in the series with Staphylococcus aureus [6], > 32 µg/mL. In addition, the selectivity ratio in [3] was 3. Also, the CC50 at 24 h in series [5] stood at 98 µg/mL (≈ 200 µM).

Regarding `CCOC(=O)c1sc(NC(=O)NC/C=C/c2ccc(O[Si](C)(C)C(C)(C)C)cc2)c(C(=O)OCC)c1CCc1ccccc1`, the minimal inhibitory concentration (MIC) against Staphylococcus aureus [2], in the series on Streptococcus pneumoniae, against Enterococcus faecium, in the series with Pseudomonas aeruginosa, with Staphylococcus aureus [4] and against Klebsiella pneumoniae was > 32 µg/mL each time. Moreover, the minimum inhibitory concentration (MIC) against Escherichia coli, in the series on Klebsiella aerogenes and in the series with Staphylococcus aureus [6] was > 32 µg/mL in each case.

With `CCOC(=O)c1sc(NC(=O)NC/C=C/c2ccc(OC)cc2)c(C(=O)OCC)c1CCc1ccccc1`, the minimal inhibitory concentration (MIC) against Staphylococcus aureus [2], against Streptococcus pneumoniae, against Enterococcus faecium, against Pseudomonas aeruginosa, against Staphylococcus aureus [4] and against Klebsiella pneumoniae was > 32 µg/mL each time. The MIC in the series on Escherichia coli, in the series with Klebsiella aerogenes and in the series on Staphylococcus aureus [6] was > 32 µg/mL throughout.

(Values after ChEMBL document CHEMBL1955810, “Thieno[2,3-d]pyrimidinedione derivatives as antibacterial agents” (Eur J Med Chem, 2012).)
